The values below come from ChEMBL document CHEMBL1123069, “[[(4,5-Dihydro-2-oxazolyl)phenoxy]alkyl]isoxazoles. Inhibitors of picornavirus uncoating” (1985).

Molecules are shown by their SMILES. Values after ≈ are worked out from the molar mass of the structure shown. Active and inactive are the calls of the source. No cut-off for these calls is given here.

Assay [1] is described as follows: In vitro antiviral activity against mice infected intracerebrally with Poliovirus type-2. Format: functional.
A further assay deals with Enterovirus. The assay can be described thus: In vitro antiviral activity against Rhinovirus type-2. Format: functional.
The species named for assay [2] is Mus musculus. The assay can be described thus: MIC at the Maximal testable level in mice was evaluated. Format: functional. The conditions noted are these: read-out: MIC.
Assay [3] deals with Mus musculus. The assay can be described thus: In vitro antiviral activity against mice infected intracerebrally with Poliovirus type-2; IA=Inactive. Format: functional, organism-based.
The subject of assay [4] is Mus musculus. The assay can be described thus: Prevention of Echo-9-Induced Paralysis in Suckling mice by intraperitoneal administration at dose 1 mg/kg; expressed as no. nonparalyzed/total 2/30. The format is functional. Put shortly:
(§1)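 Suckling mice infected subcutaneously with a lethal dose of ECHO-9 virus. Intraperitoneal dosing at 1.0, 3.3, 10 or 33 mg/kg, or placebo, began 1 h before infection and continued once daily for 8 days. Groups of 30 animals were scored for paralysis, and the test ended 14 days post-infection. Results are given as % nonparalyzed (± spread) and as the nonparalyzed/total count.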

Assay [5] concerns Mus musculus. The assay can be described thus: Prevention of Echo-9-Induced Paralysis in Suckling mice by intraperitoneal administration at dose 10 mg/kg; Expressed as % nonparalyzed. Format: functional. Put shortly:
as §1

For assay [6], the system named is Mus musculus. The assay can be described thus: Prevention of Echo-9-Induced Paralysis in Suckling mice by intraperitoneal administration at dose 10 mg/kg; expressed as no. nonparalyzed/total 19/30. Format: functional. The essentials: as §1
Assay [7] relates to Mus musculus. The assay can be described thus: Prevention of Echo-9-Induced Paralysis in Suckling mice by intraperitoneal administration at dose 3.3 mg/kg; Expressed as % nonparalyzed. The format is functional. Put shortly:
as §1

For assay [8], the system named is Mus musculus. The assay can be described thus: Prevention of Echo-9-Induced Paralysis in Suckling mice by intraperitoneal administration at dose 3.3 mg/kg; expressed as no. nonparalyzed/total 6/30. The format is functional. Put shortly: as §1
Assay [9] deals with Mus musculus. The assay can be described thus: Prevention of Echo-9-Induced Paralysis in Suckling mice by intraperitoneal administration at dose 33 mg/kg; Expressed as % nonparalyzed. The format is functional. Put shortly: as §1
Assay [10] deals with Mus musculus. The assay can be described thus: Prevention of Echo-9-Induced Paralysis in Suckling mice by intraperitoneal administration at dose 33 mg/kg; expressed as no. nonparalyzed/total 29/30. The format is functional. The essentials:
as §1

The species entered for assay [11] is Mus musculus. The assay can be described thus: Prevention of Echo-9-Induced Paralysis in Suckling mice with Placebo; Expressed as % nonparalyzed. Format: functional. Put shortly: as §1
The species entered for assay [12] is Mus musculus. The assay can be described thus: Prevention of Echo-9-Induced Paralysis in Suckling mice with Placebo; expressed as no. nonparalyzed/total 0/30. The format is functional. Put shortly: as §1
In assay [13] the test system is Mus musculus. The assay can be described thus: Prevention of Echo-9-Induced Paralysis in Suckling mice by intraperitoneal administration at dose 1 mg/kg; Expressed as % nonparalyzed. The format is functional. Put shortly:
as §1

The subject of assay [14] is Mus musculus. The assay can be described thus: In vivo antiviral activity at 16 mg/kg oral dose in mice infected with Poliovirus;13/20. The format is functional. Put shortly: (§2)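 Mice given oral drug or placebo starting 1 h before intracerebral infection with poliovirus type 2. Doses were 4, 8, 16 or 32 mg/kg, with 20 mice per group. Survival was scored as % survivors and number surviving out of total, with the test ending 20 days post-infection.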

Assay [15] relates to Mus musculus. The assay can be described thus: In vivo antiviral activity at 32 mg/kg oral dose in mice infected with Poliovirus; 15/20. Format: functional. The essentials: as §2
For assay [16], the system named is Mus musculus. The assay can be described thus: In vivo antiviral activity at 4 mg/kg oral dose in mice infected with Poliovirus; 8/20. The format is functional. Put shortly: as §2
For assay [17], the system named is Mus musculus. The assay can be described thus: In vivo antiviral activity at 8 mg/kg oral dose in mice infected with Poliovirus; 9/20. The format is functional. The essentials: as §2
Assay [18] deals with Mus musculus. The assay can be described thus: In vivo antiviral activity of the compound in Placebo treated mice infected with Poliovirus; 4/20. The format is functional. The essentials:
as §2

The test system of assay [19] is Mus musculus. The assay can be described thus: In vivo antiviral activity at 16 mg/kg oral dose in mice infected with Poliovirus. Format: functional. The essentials:
as §2

The subject of assay [20] is Mus musculus. The assay can be described thus: In vivo antiviral activity at 32 mg/kg oral dose in mice infected with Poliovirus. The format is functional. Put shortly: as §2
Assay [21] relates to Mus musculus. The assay can be described thus: In vivo antiviral activity at 4 mg/kg oral dose in mice infected with Poliovirus. The format is functional. Put shortly:
as §2

The subject of assay [22] is Mus musculus. The assay can be described thus: In vivo antiviral activity at 8 mg/kg oral dose in mice infected with Poliovirus. The format is functional. Put shortly:
as §2

Assay [23] relates to Mus musculus. The assay can be described thus: In vivo antiviral activity of the compound in Placebo treated mice infected with Poliovirus. The format is functional. The essentials:
as §2

For `CCOC(=O)c1ccc(OCCCCCCCc2cc(C)no2)cc1`, the MIC is more than 0.8 µg/mL in assay [1] and 0.025 µg/mL (≈ 0.0724 µM) against Enterovirus.
In the case of `Cc1cc(CCCCCCCCOc2ccc(C3=NCCO3)cc2)on1`, the maximal testable concentration in the assay listed under Mus musculus [2] came out at 8 µg/mL. For the same compound, the figures for the MIC (in [1]; in the assay on Enterovirus) were 0.01 µg/mL (≈ 0.0281 µM) and 0.16 µg/mL (≈ 0.449 µM), respectively.
As to `COCC1CN=C(c2ccc(OCCCCCCCc3cc(C)no3)cc2)O1` (stereo not given), the maximal testable concentration in the assay listed under Mus musculus [2] worked out at 3.1 µg/mL. Also, the MIC result in the assay on Mus musculus [3] is “inactive”. Further, the MIC against Enterovirus was 0.2 µg/mL (≈ 0.517 µM).
Turning to `Cc1cc(CCCCCCCOc2ccc(C3=N[C@H](C)CO3)cc2)on1`, in the assay filed under Mus musculus [2], the maximal testable concentration was 3.1 µg/mL. Further, the MIC in assay [1] amounted to 0.16 µg/mL (≈ 0.449 µM); with Enterovirus it was 0.02 µg/mL (≈ 0.0561 µM).
For the compound `Cc1cc(CCCCCCCOc2ccc(C3=NCC(CO)O3)cc2)on1` (stereo not given), the maximal testable concentration in the assay filed under Mus musculus [2] is 3.1 µg/mL. The MIC in assay [1] is 2.6 µg/mL (≈ 6.98 µM); with Enterovirus, 1.6 µg/mL (≈ 4.3 µM).
For the compound `Cc1cc(CCCCCCCOc2ccc(C3=NC(C)CO3)cc2)on1` (stereo not given), the maximal testable concentration in the assay listed under Mus musculus [2] stood at 3.1 µg/mL. Moreover, the MIC in assay [1] turned out to be 0.12 µg/mL (≈ 0.337 µM); with Enterovirus, 0.04 µg/mL (≈ 0.112 µM).
Taken in the same sequence, the figures for `Cc1cc(CCCCOc2ccc(C3=NCCO3)cc2)on1` were 6.2 µg/mL, 0.49 µg/mL (≈ 1.63 µM) and 0.53 µg/mL (≈ 1.76 µM).
`COc1ccc(OCCCCCCCc2cc(C)no2)c(Cl)c1`: the MIC in assay [1] was 0.05 µg/mL (≈ 0.148 µM); against Enterovirus, 0.04 µg/mL (≈ 0.118 µM).
Take `Cc1cc(CCCCCCCOc2ccc(C3=NCCO3)cc2)on1` [DISOXARIL]: the Activity in the assay with Mus musculus [4] is recorded as 2; in the assay with Mus musculus [5] it was 63.7%; in the assay on Mus musculus [6], 19; in the assay on Mus musculus [7] it was 20%; with Mus musculus [8], 6; in the assay with Mus musculus [9], 96.7%. The Activity in the assay on Mus musculus [10] was determined as 29; in the assay listed under Mus musculus [11], 0%; in the assay listed under Mus musculus [12], 0; in the assay with Mus musculus [13], 6.7%. The maximal testable concentration in the assay listed under Mus musculus [2] came out at 6.2 µg/mL. Besides, the MIC in assay [1] was 0.004 µg/mL (≈ 0.0117 µM); in the assay on Enterovirus it was 0.1 µg/mL (≈ 0.292 µM). In addition, the No. of survivors/total with Mus musculus [14] amounted to 13; in the assay on Mus musculus [15] it was 15; with Mus musculus [16], 8; in the assay with Mus musculus [17] it was 9; in the assay on Mus musculus [18], 4. Moreover, the Survivors was found to be 65% in the assay on Mus musculus [19]; 71% in the assay on Mus musculus [20]; 40% in the assay on Mus musculus [21]; 45% in the assay on Mus musculus [22]; 20% in the assay with Mus musculus [23].
For `Cc1cc(CCCCCCCOc2ccc(C3=NC(C)(C)CO3)cc2)on1`, the maximal testable concentration in the assay listed under Mus musculus [2] is 3.1 µg/mL. The MIC in assay [1] is 1.1 µg/mL (≈ 2.97 µM); in the assay on Enterovirus, 0.06 µg/mL (≈ 0.162 µM).
With `Cc1cc(CCCCCCCOc2ccc(C3=NC(CO)CO3)cc2)on1` (stereo not given), the maximal testable concentration in the assay filed under Mus musculus [2] turned out to be 3.1 µg/mL. The MIC entry in the assay on Mus musculus [3] is “inactive”. In the assay with Enterovirus, the MIC was 0.9 µg/mL (≈ 2.42 µM).
Take `Cc1cc(CCCCCCOc2ccc(C3=NCCO3)cc2)on1`: in the assay filed under Mus musculus [2], the maximal testable concentration is 3.1 µg/mL. Also, the figures for the MIC (in [1]; against Enterovirus) were 0.008 µg/mL (≈ 0.0244 µM) and 0.12 µg/mL (≈ 0.365 µM), respectively.
Consider `Cc1cc(CCCCCCCOc2ccc(C3=NCC(C)O3)cc2)on1` (stereo not given), for which the maximal testable concentration in the assay listed under Mus musculus [2] was 6.2 µg/mL. For the same compound, the MIC in [1] was 0.49 µg/mL (≈ 1.37 µM); against Enterovirus it was 0.06 µg/mL (≈ 0.168 µM).
Turning to `Cc1cc(CCCCCOc2ccc(C3=NCCO3)cc2)on1`, the maximal testable concentration in the assay listed under Mus musculus [2] was 3.1 µg/mL. Moreover, the figures for the MIC (in [1]; with Enterovirus) were 0.003 µg/mL (≈ 0.00954 µM) and 0.1 µg/mL (≈ 0.318 µM), respectively.
